Sampled rows, rich in hits. Any-hit rate of the full collection: about 6.8%.
HSF-1 act: increases HSF-1 driven luciferase reporter signal; NIH3T3-HGL HSF-1 luciferase reporter, MG132, 8 h; 100% = twice DMSO control signal; activation, % at 9 µM; 1.7% of 300,000 active;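 active = mean replicate activation of at least 50% with a set share of replicates each reaching 50%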;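 note: 0% = median of the neutral control wells and 100% = twice that signal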
ALR inh: blocks human ALR sulfhydryl oxidase activity; inhibition, % (test concentration not listed); AID 485317; purified ALR, DTT oxidation, H2O2 HRP-luminol luminescence; 3.8% of 290,000 active;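 active = mean replicate inhibition above about 79%, with every replicate also reaching it, limit read from the data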
Target sequence (P55789 whole entry, looked up): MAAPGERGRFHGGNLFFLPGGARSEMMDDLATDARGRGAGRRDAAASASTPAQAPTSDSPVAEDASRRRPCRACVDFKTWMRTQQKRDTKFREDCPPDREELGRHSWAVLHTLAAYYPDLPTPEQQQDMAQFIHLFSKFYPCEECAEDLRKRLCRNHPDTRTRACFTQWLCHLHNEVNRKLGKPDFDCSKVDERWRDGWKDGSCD
core dimer inh: blocks dimerization of HCV core protein | TR-FRET GST/Flag-core106 dimerization, 1536-well | inhibition, % at 5 µM | 0.33% of 300,000 active | AID 1899;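 active = inhibition above the mean of all tested compounds plus 3 SD, set per screening campaign, cut at about 45% in these data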
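Material: Tagged HCV core106 pair (GST and Flag) | Amount: GST-core106 13.5 nM, Flag-core106 17 nM | Medium: KF-containing HEPES buffer, pH 7.45, DTT, CHAPS, BSA | Reagent: Eu donor and XL665 acceptor anti-tag antibodies | Schedule: 4 h at 22.5 °C | Technique: Time-resolved FRET, ex 340 nm, em 617 and 671 nm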
HSF1 inhib: HSF1 inhibition; NIH3T3-HGL HSE-luciferase, MG132-induced, luminescence 8 h; hits give low values; activity change, negative = inhibition, % at 7.5 µM (by protocol); 0.77% of 300,000 active; AID 2098;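 active = more than half of replicate wells show activity change below -50%, luminescence cut by over half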;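 note: luciferase reports HSF-1 transcriptional activity via heat shock element; 0% = median of DMSO wells and -100% = zero luminescence signal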
AI-2 QS modul: modulates the Vibrio harveyi AI-2 quorum sensing system | AID 2094 | activity change, % at 7.5 µM | Vibrio harveyi JMH597 AI-2 luminescence/OD600 ratio, 9 h; hits give low values; strain lacks LuxN and CqsS sensors; 0 = neutral-control median | 0.4% of 300,000 active; in the data active = activity change below about -75%, passing the limit was not always enough;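 note: luminescence divided by OD600 gain over 9 h not by final OD600 alone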
PHOSPHO1 inh: inhibitors of human PHOSPHO1 phosphatase; Q8TCT1; recombinant PHOSPHO1, absorbance phosphatase assay; inhibition, % at 13.3 µM; 1.1% of 290,000 active; AID 1565; in the data active = inhibition above about 60%
Target sequence (Q8TCT1 whole entry, looked up): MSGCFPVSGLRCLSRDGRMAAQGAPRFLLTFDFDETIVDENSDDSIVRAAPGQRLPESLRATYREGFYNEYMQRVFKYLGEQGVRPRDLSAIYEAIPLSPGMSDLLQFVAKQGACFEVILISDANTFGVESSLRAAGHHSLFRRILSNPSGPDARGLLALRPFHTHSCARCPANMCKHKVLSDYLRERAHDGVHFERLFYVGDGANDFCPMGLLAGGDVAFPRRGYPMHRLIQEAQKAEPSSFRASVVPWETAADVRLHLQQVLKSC
JMH597 growth: retest Vibrio harveyi JMH597 growth inhibition; OD600 absorbance, 9 h; lacks LuxN and CqsS sensors; growth inhibition, % at 7.5 µM; shares compounds with AI-2 QS modul; 1% of 750 active;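 active = every replicate shows growth inhibition above 50%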
BB721 const-QS lum: retest counter-screen: BB721 constitutive quorum sensing luminescence decrease; shares compounds with AI-2 QS modul; Vibrio harveyi BB721 luminescence, 9 h; inhibition, % at 7.5 µM; 95% of 750 active;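 active = inhibition above about 80% in every replicate, not just on average, limit read from the data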
BB721 growth: retest Vibrio harveyi BB721 growth inhibition | 3% of 750 active | growth inhibition, % at 7.5 µM | shares compounds with AI-2 QS modul | AID 2728 | OD600 absorbance, 9 h;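 active = every replicate shows growth inhibition above 50%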
AI-2 QS JMH597: Vibrio harveyi AI-2 signaling luminescence modulation – JMH597 strain, confirmation; AID 2736; shares compounds with AI-2 QS modul; 97% of 750 active; Vibrio harveyi JMH597 AI-2 quorum sensing luminescence, 9 h; luxN and CqsS knockout, AI-2 only; inhibition, % at 7.5 µM;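 active = every replicate shows more than 75% inhibition of signal versus neutral control wells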
The depositor's hits bear a star; ? = inconclusive; · = not tested or not shown.

SMILES | HSF-1 act | ALR inh | core dimer inh | HSF1 inhib | AI-2 QS modul | PHOSPHO1 inh | JMH597 growth | BB721 const-QS lum | BB721 growth | AI-2 QS JMH597
CCc1cccc(OCC(=O)Nc2ccc(S(=O)(=O)N3CCCC3)cc2)c1 | -6 | -4 | 9 | 10 | -90* | 18 | 43 | 97* | ? | 98*
C=CCc1cccc(/C=N/NC(=O)c2ccc3nc[nH]c3c2)c1O | 2 | · | 1 | -1 | -19 | 41 | · | · | · | ·
Cc1cccc(OCC(=O)Nc2cc(C)ccc2O)c1 | 181* | · | 2 | 130 | -85* | -6 | 34 | 96* | 29 | 97*
O=C(/C=C/Nc1cccc([N+](=O)[O-])c1)c1ccco1 | 14 | -3 | 2 | 13 | 8 | · | · | · | · | ·
CCc1cc[n+](/C(C(=S)Nc2cccc(C)c2)=C(/[O-])c2ccc(C)c([N+](=O)[O-])c2)cc1 | 18 | · | 16 | -4 | 22 | -18 | · | · | · | ·
COC(=O)/C(=C1/Oc2cc(C)oc(=O)c2S1)C(F)(F)F | -79 | 16 | -3 | -79* | ? | -13 | 40 | 91* | 63* | 93*
Cc1ccc(NC(=O)c2ccc(S(=O)(=O)N3CCCCC3)cc2)nc1 | · | -2 | · | · | · | · | · | · | · | ·
CCOc1cccc2c1OC1(C)CC2NC(=O)N1c1cccc(C(=O)NCc2ccccn2)c1 (configuration not stated) | -3 | 0 | -6 | -1 | -95* | 44 | 6 | -6 | 0 | 6
Cc1ccc(C)c(S(=O)(=O)Nc2ccc(C(=O)N3CCC3)cc2)c1 | -7 | 2 | 1 | 0 | · | · | · | · | · | ·
COc1ccc(CNC(=O)/C=C/c2ccccc2[N+](=O)[O-])cc1 | 25 | -1 | 4 | 1 | -80* | 48 | 14 | 95* | 3 | 96*
COc1ccc(-n2c(CCc3ccccc3)nnc2SCC(=O)c2ccccc2)cc1 | 12 | 10 | 8 | 11 | 13 | -5 | · | · | · | ·
CCc1cc2ccc(C)cc2nc1SCC(=O)Nc1cc(C)on1 | -35 | 32 | 5 | -19 | 23 | 33 | · | · | · | ·
CCOc1ccc(C2=Nn3c(nnc3-c3ccccc3OC)SC2)cc1 | -39 | · | -2 | -18 | -1 | -18 | · | · | · | ·
COc1ccc(Br)cc1CN(C)C(=O)CNC(=O)c1ccc2ccccc2c1 | 9 | · | 8 | 5 | 5 | -44 | · | · | · | ·
Cc1cccc(NC(=O)CN2CCSc3ccccc32)c1 | -5 | · | 0 | -8 | 17 | -19 | · | · | · | ·
COc1ccc(C2N(S(=O)(=O)c3ccc(C)cc3)CCN2S(=O)(=O)c2ccc(C)cc2)cc1 | 46 | -1 | -3 | 15 | 5 | 24 | · | · | · | ·
O=C(Cc1ccc(Br)cc1)Nc1cccc(Cl)c1 | 22 | -1 | -5 | 14 | -82* | 32 | -20 | 88* | 7 | 88*
CNC(=S)NNC(=O)c1cn(C)nc1C | 1 | 10 | -2 | -6 | 12 | -6 | · | · | · | ·
Cc1cccc(OCC(=O)Nc2ccc(S(=O)(=O)N3CCCC3)cc2)c1 | 2 | -3 | 11 | -6 | -97* | 14 | 9 | 99* | -3 | 100*
CCCC1(c2ccccc2)NC(=O)N(CC(=O)NCc2ccc(OC)cc2)C1=O (configuration not stated) | -19 | -8 | 13 | -2 | -86* | 33 | -18 | 86* | -4 | 91*
O=C(Nc1ccc(Cl)cc1)Nn1cnc2ccccc2c1=O | 9 | -2 | -13 | -4 | -98* | 10 | 2 | 100* | -13 | 100*
O=C(Nc1ccccc1F)C1CC1c1ccccc1 (configuration not stated) | 8 | 9 | -4 | -3 | -84* | 18 | 2 | 92* | -27 | 93*
CCc1c(C)sc(NC(=O)c2ccco2)c1C(=O)N1CCOCC1 | -15 | 20 | 0 | 0 | -2 | 7 | · | · | · | ·
COc1cc(CCC(=O)OCC(=O)NCc2ccc(Cl)cc2)cc(OC)c1OC | 6 | -5 | -1 | 2 | -65 | 8 | · | · | · | ·
CCCn1c(SCC(=O)NCc2ccc(C)cc2)n[nH]c1=O | 12 | -7 | -5 | -3 | 23 | 6 | · | · | · | ·
SMILES | HSF-1 act | ALR inh | core dimer inh | HSF1 inhib | AI-2 QS modul | PHOSPHO1 inh | JMH597 growth | BB721 const-QS lum | BB721 growth | AI-2 QS JMH597
CC1CN(C(=O)c2cc(S(=O)(=O)N3CCCCC3)ccc2Cl)CC(C)O1 (configuration not stated) | · | -1 | · | · | · | · | · | · | · | ·
Cc1cccc(OCc2cc(-c3ccccc3)no2)c1C | 26 | 3 | -5 | 19 | -96* | 23 | 25 | 99* | 33 | 99*
O=C(CN1C(=O)c2ccccc2C1=O)Nc1cccnc1 | -2 | -10 | 0 | 0 | -82* | -6 | 1 | 93* | -17 | 94*
Cc1ccc(C(=O)NNCC(=O)Nc2ccc(Cl)cc2F)cc1 | · | -2 | · | · | · | · | · | · | · | ·
COc1ccc(NC(=O)CSc2nnc(C3CCCCC3)n2N)c(OC)c1 | 7 | -13 | -6 | 1 | 27 | 22 | · | · | · | ·
Cc1nc2n[nH]c(N)c2c2c1COC(C)(C)C2 | 5 | 62 | -10 | -3 | 13 | -6 | · | · | · | ·
O=C(NNc1nc2cc3c(cc2s1)OCO3)c1ccccc1 | -8 | 99* | -11 | -5 | -91* | -6 | 2 | 98* | 20 | 98*
CCOc1ccc(NC(=S)N(CCN2CCOCC2)Cc2ccc3c(c2)CCCN3CC)cc1 | -15 | · | 2 | 0 | 16 | -8 | · | · | · | ·
